Assay results as given in ChEMBL document CHEMBL3297713, “Discovery, optimization, and biological evaluation of 5-(2-(trifluoromethyl)phenyl)indazoles as a novel class of transient receptor potential A1 (TRPA1) antagonists” (J Med Chem, 2014).
Each block holds one molecule with its values, some of them ahead of it.

Tests used:
[1] = target: T1, Transient receptor potential cation channel subfamily A member 1 (Homo sapiens, UniProt O75762); assay: Antagonist activity at human TRPA1 expressed in CHO-TREX cells assessed as inhibition of cinnamaldehyde-induced calcium flux incubated 10 mins prior to cinnamaldehyde addition by FLIPR assay relative to control; type: cell-based
T1 sequence (O75762 whole entry): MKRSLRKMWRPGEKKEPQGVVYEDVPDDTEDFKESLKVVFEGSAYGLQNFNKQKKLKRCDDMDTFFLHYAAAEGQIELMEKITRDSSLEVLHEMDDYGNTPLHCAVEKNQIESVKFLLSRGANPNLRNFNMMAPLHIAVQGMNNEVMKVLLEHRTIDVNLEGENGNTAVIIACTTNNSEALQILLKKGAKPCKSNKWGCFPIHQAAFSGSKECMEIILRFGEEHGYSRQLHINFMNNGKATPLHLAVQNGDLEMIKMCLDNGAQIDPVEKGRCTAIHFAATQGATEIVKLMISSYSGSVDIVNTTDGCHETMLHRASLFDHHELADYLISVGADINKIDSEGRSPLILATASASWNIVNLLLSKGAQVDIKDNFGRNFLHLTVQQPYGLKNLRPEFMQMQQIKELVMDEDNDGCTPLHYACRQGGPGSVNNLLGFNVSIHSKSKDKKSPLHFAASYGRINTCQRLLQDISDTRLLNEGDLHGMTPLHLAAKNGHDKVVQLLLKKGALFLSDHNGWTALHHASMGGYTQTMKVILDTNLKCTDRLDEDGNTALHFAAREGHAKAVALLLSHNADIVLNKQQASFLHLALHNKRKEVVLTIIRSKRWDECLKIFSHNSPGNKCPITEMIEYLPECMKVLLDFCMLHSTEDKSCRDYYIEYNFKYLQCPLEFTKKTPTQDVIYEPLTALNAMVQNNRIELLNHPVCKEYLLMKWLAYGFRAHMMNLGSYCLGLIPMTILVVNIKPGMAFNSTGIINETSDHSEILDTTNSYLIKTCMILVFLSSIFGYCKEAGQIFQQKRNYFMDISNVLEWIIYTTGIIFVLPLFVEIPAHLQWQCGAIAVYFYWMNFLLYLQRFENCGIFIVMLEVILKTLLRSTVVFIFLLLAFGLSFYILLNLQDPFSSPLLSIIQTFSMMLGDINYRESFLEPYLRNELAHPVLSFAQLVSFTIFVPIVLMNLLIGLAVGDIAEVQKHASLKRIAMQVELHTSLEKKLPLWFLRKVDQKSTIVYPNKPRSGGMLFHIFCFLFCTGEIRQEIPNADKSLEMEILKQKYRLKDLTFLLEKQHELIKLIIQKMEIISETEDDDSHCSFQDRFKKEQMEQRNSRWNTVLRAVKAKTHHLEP
Method in brief: (§1)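 TRPA1-expressing CHO-TREX cells, channel expression induced with tetracycline (0.5 µg/mL human, 1 µg/mL mouse or rat). Cells loaded with Fluo4-AM for 90 min at room temperature, washed, then test agent added in HBSS/20 mM HEPES/2.5 mM probenecid/0.1% BSA. Agonist added 10 min later at EC80: human cinnamaldehyde 30 µM, AITC 2.5 µM, dibenzoxazepine-carboxamide 5 nM; rat and mouse cinnamaldehyde 40 µM. FLIPR calcium flux; mean of triplicates fitted to sigmoidal dose-response curves.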

[2] = target: Transient receptor potential cation channel subfamily A member 1 (Rattus norvegicus) (UniProt Q6RI86); assay: (§2) Antagonist activity at rat TRPA1 expressed in CHO-TREX cells assessed as inhibition of cinnamaldehyde-induced calcium flux incubated 10 mins prior to cinnamaldehyde addition by FLIPR assay relative to control; type: cell-based; set-up: concentration or dose not given beside the values; method in brief: as §1
Chain of Transient receptor potential cation channel subfamily A member 1 (Rattus norvegicus) (Q6RI86 whole entry): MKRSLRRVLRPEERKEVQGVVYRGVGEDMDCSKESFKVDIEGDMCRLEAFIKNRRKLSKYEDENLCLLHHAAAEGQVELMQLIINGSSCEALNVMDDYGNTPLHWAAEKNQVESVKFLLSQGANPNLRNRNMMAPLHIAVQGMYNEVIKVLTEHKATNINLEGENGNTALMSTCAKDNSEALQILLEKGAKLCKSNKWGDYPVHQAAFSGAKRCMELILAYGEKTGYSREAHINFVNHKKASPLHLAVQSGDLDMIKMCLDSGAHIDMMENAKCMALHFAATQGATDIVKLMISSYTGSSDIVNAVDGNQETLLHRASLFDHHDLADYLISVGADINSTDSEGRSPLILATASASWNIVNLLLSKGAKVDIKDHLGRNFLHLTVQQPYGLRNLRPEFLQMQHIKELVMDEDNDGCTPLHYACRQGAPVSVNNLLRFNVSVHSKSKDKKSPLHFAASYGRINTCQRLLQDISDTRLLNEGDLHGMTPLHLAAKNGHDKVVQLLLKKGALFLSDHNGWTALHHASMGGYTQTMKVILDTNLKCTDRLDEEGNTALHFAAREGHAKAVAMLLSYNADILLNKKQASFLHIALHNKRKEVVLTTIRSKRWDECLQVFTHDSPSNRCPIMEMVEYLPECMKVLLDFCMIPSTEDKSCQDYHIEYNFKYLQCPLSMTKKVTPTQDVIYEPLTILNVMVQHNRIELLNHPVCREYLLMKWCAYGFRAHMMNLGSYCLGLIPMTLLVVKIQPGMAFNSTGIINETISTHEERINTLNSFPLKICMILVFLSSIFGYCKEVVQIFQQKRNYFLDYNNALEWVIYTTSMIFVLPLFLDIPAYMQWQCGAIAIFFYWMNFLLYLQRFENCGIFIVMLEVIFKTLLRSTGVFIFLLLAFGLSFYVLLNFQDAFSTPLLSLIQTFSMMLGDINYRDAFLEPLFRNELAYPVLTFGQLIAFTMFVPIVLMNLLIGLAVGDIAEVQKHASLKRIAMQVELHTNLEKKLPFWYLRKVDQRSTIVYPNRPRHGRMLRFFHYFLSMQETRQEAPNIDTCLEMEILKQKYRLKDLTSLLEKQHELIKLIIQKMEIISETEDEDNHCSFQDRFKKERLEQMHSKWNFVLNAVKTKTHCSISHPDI

[3] = target: Transient receptor potential cation channel subfamily A member 1 (Rattus norvegicus, UniProt Q6RI86); assay: as §2; type: cell-based; method in brief: as §1
Chain of Transient receptor potential cation channel subfamily A member 1 (Rattus norvegicus, UniProt Q6RI86) (Q6RI86 whole entry): as above

[4] = target: Transient receptor potential cation channel subfamily A member 1 (Mus musculus) (UniProt Q8BLA8); assay: (§3) Antagonist activity at mouse TRPA1 expressed in CHO-TREX cells assessed as inhibition of cinnamaldehyde-induced calcium flux incubated 10 mins prior to cinnamaldehyde addition by FLIPR assay relative to control; type: cell-based; set-up: concentration or dose not given beside the values; method in brief: as §1
Chain of Transient receptor potential cation channel subfamily A member 1 (Mus musculus) (Q8BLA8 whole entry): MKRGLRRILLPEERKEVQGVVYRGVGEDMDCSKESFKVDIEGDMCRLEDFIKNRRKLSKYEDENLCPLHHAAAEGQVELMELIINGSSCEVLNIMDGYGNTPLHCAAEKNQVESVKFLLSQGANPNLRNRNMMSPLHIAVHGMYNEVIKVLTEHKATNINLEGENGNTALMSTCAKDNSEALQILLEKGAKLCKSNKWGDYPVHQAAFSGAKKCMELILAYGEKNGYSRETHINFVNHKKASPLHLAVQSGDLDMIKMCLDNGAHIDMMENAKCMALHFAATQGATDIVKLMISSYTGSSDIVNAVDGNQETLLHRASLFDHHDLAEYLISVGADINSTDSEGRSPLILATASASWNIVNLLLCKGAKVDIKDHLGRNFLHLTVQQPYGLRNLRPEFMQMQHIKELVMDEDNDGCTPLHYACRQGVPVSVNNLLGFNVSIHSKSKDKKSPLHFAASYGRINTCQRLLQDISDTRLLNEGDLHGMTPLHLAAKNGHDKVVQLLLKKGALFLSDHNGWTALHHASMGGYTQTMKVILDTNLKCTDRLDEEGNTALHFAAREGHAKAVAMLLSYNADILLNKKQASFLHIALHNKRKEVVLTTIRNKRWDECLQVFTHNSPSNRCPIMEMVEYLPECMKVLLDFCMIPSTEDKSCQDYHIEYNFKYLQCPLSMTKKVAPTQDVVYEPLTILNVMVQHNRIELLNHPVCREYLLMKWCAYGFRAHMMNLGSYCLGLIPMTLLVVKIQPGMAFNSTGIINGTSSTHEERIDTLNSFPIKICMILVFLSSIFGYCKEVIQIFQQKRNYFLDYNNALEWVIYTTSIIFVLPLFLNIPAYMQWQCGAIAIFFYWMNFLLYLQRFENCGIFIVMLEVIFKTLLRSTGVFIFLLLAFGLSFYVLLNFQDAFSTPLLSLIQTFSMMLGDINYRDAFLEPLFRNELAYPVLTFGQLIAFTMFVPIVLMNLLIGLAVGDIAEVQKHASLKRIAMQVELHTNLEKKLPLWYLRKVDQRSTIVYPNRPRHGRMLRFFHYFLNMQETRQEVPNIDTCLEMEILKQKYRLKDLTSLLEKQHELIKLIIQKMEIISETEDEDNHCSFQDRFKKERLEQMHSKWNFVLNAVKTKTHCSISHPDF

[5] = target: Transient receptor potential cation channel subfamily A member 1 (Mus musculus, UniProt Q8BLA8); assay: as §3; type: cell-based; method in brief: as §1
Chain of Transient receptor potential cation channel subfamily A member 1 (Mus musculus, UniProt Q8BLA8) (Q8BLA8 whole entry): as above

[6] = target: Transient receptor potential cation channel subfamily V member 1 (Homo sapiens, UniProt Q8NER1); assay: Antagonist activity at human TRPV1 expressed in CHOK1 cells assessed as inhibition of capsaicin-induced calcium flux incubated 10 mins prior to capsaicin addition by FLIPR assay relative to control; type: cell-based, CHO-K1
Chain of Transient receptor potential cation channel subfamily V member 1 (Q8NER1 whole entry): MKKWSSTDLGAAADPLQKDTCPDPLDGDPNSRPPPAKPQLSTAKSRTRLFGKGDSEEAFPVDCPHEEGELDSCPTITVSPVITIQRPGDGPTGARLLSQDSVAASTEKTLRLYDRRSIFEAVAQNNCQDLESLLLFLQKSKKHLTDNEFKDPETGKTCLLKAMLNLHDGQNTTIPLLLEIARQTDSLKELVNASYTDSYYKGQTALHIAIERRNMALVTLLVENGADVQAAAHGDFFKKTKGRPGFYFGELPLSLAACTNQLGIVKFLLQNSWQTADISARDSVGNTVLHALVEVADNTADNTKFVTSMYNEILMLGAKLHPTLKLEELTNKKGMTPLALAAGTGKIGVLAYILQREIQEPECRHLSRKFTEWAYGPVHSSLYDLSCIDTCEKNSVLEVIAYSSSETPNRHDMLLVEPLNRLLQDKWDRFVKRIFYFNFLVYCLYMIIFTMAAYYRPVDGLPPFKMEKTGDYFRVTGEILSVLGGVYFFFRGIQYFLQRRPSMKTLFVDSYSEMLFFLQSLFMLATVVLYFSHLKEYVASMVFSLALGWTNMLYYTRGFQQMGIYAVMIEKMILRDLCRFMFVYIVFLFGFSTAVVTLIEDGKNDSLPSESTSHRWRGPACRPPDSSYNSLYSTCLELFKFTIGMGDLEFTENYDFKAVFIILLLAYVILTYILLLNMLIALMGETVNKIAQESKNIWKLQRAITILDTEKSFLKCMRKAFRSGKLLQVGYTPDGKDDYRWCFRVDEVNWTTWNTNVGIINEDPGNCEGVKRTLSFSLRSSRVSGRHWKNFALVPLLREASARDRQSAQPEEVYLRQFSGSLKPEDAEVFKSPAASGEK

[7] = target: T2, Transient receptor potential cation channel subfamily V member 3 (Homo sapiens) (UniProt Q8NET8); assay: (§4) Antagonist activity at human TRPV3 expressed in CHOK1 cells assessed as inhibition of 2-APB-induced calcium flux incubated 10 mins prior to 2-APB addition by FLIPR assay relative to control; type: cell-based; set-up: concentration or dose not given beside the values; settings: CHO-K1
T2 sequence (whole entry): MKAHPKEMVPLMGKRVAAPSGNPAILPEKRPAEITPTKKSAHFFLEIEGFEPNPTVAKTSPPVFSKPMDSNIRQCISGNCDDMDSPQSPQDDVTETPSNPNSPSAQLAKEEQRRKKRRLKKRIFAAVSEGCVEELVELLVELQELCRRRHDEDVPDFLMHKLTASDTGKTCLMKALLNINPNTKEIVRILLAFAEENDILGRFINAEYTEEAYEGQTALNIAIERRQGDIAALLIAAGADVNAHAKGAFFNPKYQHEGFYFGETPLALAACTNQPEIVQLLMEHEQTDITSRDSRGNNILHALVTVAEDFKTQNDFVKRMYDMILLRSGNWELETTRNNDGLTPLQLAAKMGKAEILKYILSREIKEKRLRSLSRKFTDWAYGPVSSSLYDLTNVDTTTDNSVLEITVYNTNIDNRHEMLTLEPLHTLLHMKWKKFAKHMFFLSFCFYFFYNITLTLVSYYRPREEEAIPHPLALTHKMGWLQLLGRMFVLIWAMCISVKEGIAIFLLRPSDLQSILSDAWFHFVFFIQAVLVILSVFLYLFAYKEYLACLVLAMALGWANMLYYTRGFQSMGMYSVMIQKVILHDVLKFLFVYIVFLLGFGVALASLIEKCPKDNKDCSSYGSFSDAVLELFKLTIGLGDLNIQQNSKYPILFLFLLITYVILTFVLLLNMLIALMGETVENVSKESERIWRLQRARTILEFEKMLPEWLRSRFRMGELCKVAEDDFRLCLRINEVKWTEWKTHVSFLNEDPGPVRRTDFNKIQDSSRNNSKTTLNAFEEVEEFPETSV

[8] = target: T3, Transient receptor potential cation channel subfamily V member 3 (Homo sapiens, UniProt Q8NET8); assay: as §4; type: cell-based, CHO-K1
T3 sequence (Q8NET8 whole entry): T2 sequence (whole entry)

[9] = target: Transient receptor potential cation channel subfamily M member 8 (Homo sapiens, UniProt Q7Z2W7); assay: Antagonist activity at human TRPM8 expressed in CHOK1 cells assessed as inhibition of menthol-induced calcium flux incubated 10 mins prior to menthol addition by FLIPR assay relative to control; type: cell-based, CHO-K1
CHO-K1 [10] = assay: Selectivity ratio of IC50 for human TRPV1 expressed in CHOK1 cells to IC50 for human TRPA1 expressed in CHO-TREX cells; type: cell-based
Method in brief: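 Stable hTRPV1 CHO-K1 and tetracycline-induced (0.5 µg/mL) hTRPA1 CHO-TREX cells were loaded with Fluo4-AM for 90 min at room temperature and read on FLIPR. Antagonist preincubation was 10 min before EC80 agonist: capsaicin 40 nM (TRPV1); cinnamaldehyde 30 µM, AITC 2.5 µM or dibenzoxazepine carboxamide 5 nM (TRPA1). Buffer contained probenecid and BSA. IC50s were fitted from triplicate means of max−min calcium signal.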

CHO-K1 [11] = assay: Selectivity ratio of IC50 for human TRPV3 expressed in CHOK1 cells to IC50 for human TRPA1 expressed in CHO-TREX cells; type: cell-based
Method in brief: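 Calcium influx was measured by FLIPR in Fluo4-AM-loaded cells: hTRPV3 CHO-K1 challenged with 40 µM 2-APB, and hTRPA1 CHO-TREX (0.5 µg/mL tetracycline) challenged with 30 µM cinnamaldehyde, 2.5 µM AITC or 5 nM dibenzoxazepine carboxamide, all at EC80. Compounds were added 10 min ahead of agonist in HEPES-buffered HBSS with probenecid. Sigmoidal curves were fitted to triplicate means.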

CHO-K1 [12] = assay: Selectivity ratio of IC50 for human TRPM8 expressed in CHOK1 cells to IC50 for human TRPA1 expressed in CHO-TREX cells; type: cell-based
Method in brief: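 FLIPR calcium-flux antagonist assays with Fluo4-AM loading (90 min, room temperature) in HBSS/20 mM HEPES/2.5 mM probenecid/0.1% BSA. Compound added 10 min before agonist at EC80: 40 µM menthol for CHO-K1 hTRPM8; for tetracycline-induced (0.5 µg/mL) CHO-TREX hTRPA1, 30 µM cinnamaldehyde, 2.5 µM AITC or 5 nM dibenzoxazepine carboxamide. Response is maximum minus minimum. IC50s come from sigmoidal fits of triplicate means.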

[13] = Clearance in Wistar rat at 1 mg/kg, iv; type: ADME, organism-based; set-up: dose 1 mg/kg, route intravenous; settings: in vivo
Method in brief: (§5)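 Wistar rats given 1 mg/kg i.v. as a solution in 75% PEG200/25% D5W.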

[14] = Volume of distribution at steady state in Wistar rat at 1 mg/kg, iv; type: ADME, organism-based; set-up: dose 1 mg/kg, route intravenous; settings: in vivo, read-out: Vdss; method in brief: as §5
[15] = Half life in Wistar rat at 1 mg/kg, iv; type: ADME, organism-based; set-up: dose 1 mg/kg, route intravenous; settings: in vivo; method in brief: as §5
[16] = AUC in Wistar rat at 10 mg/kg, po; type: ADME, organism-based; set-up: dose 10 mg/kg, route oral; settings: plasma
Method in brief: (§6)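 Male Wistar rats dosed orally at 10 mg/kg as a suspension in 0.5% methylcellulose/0.5% Tween80.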

[17] = Cmax in Wistar rat at 10 mg/kg, po; type: ADME, organism-based; set-up: dose 10 mg/kg, route oral; settings: in vivo; method in brief: as §6
[18] = Tmax in Wistar rat at 10 mg/kg, po; type: ADME, organism-based; set-up: dose 10 mg/kg, route oral; settings: in vivo; method in brief: as §6
[19] = Oral bioavailability in Wistar rat at 10 mg/kg; type: ADME, organism-based; settings: in vivo; method in brief: as §6
[20] = target: T1, Transient receptor potential cation channel subfamily A member 1; assay: Antagonist activity at TRPA1 (unknown origin)
Method in brief: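 TRPA1 expressed in CHO-TREX cells, induced with tetracycline (0.5 µg/mL for human, 1 µg/mL for mouse or rat). Cells loaded with Fluo4-AM for 90 min at room temperature, then washed. Antagonist added 10 min before an EC80 agonist in HBSS/20 mM HEPES, 2.5 mM probenecid, 0.1% BSA. Calcium flux read by FLIPR. IC50 taken from sigmoidal curves of triplicate means.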

IC50 [1]: 26 nM
inhibition [1]: 98%
inhibition [2]: 99%
IC50 [3]: 99 nM
inhibition [4]: 100%
IC50 [5]: 161 nM
IC50 [6]: > 30000 nM
inhibition ([6]; CHO-K1): 35%
inhibition [7]: 35%
IC50 [8]: > 30000 nM
IC50 [9]: 10900 nM
inhibition ([9]; CHO-K1): 100%
clearance [13]: 35.5 mL/min/kg
Vd [14]: 3.6 L/kg
half-life [15]: 6.6 h
AUC [16]: 8.2 µM·h
Cmax [17]: 2000 nM
Tmax [18]: 0.8 h
bioavailability [19]: 50%
Structure (SMILES): COc1cc2[nH]ncc2cc1-c1ccccc1C(F)(F)F
Ratio IC50 (CHO-K1 [10]): > 100
Ratio IC50 (CHO-K1 [11]): > 100
Ratio IC50 (CHO-K1 [12]): > 100

IC50 [20]: 2300 nM
Structure (SMILES): CC(C)c1ccc(NC(=O)Cn2cnc3c2c(=O)n(C)c(=O)n3C)cc1
